Assays:
[1] = Selectivity index, ratio of IC50 for equine serum BuChE to IC50 for electric eel AChE
Cholinesterase [2] = biological target: T1, Cholinesterase (Homo sapiens, UniProt P06276); assay: Inhibition of human serum BuChE using S-butyrylthiocholine iodide as substrate preincubated for 5 mins followed by substrate addition measured at 1 to 3 mins time interval by Ellman's method; type: ADME
[3] = biological target: T2, Amine oxidase [flavin-containing] B (Homo sapiens, UniProt P27338); assay: Inhibition of recombinant human MAO-B assessed as reduction in H2O2 production using p-tyramine as substrate preincubated for 15 mins followed by substrate addition by Amplex red reagent based fluorescence assay
T2 sequence (P27338 whole entry): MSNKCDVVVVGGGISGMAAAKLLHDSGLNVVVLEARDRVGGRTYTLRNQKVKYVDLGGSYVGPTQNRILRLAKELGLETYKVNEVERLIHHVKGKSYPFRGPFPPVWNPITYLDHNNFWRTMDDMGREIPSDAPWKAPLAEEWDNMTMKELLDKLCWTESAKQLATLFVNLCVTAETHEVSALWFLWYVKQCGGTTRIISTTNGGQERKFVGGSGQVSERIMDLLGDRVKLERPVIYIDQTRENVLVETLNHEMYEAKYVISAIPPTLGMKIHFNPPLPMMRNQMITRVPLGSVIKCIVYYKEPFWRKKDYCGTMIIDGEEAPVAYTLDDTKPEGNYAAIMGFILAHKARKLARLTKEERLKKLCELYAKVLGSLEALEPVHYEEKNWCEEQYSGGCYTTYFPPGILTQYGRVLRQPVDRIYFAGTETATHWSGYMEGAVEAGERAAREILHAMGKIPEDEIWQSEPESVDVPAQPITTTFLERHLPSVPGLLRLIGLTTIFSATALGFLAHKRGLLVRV
Outline: (§1)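 Human MAO-A or MAO-B, each set to the same control reaction velocity. Preincubated with compound 15 min at 37°C in the dark, in sodium phosphate buffer with DMSO. Then 200 μM Amplex Red (final) added with 1 U/mL HRP and 1 mM p-tyramine. Run in triplicate, mean ± SD.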

Cholinesterase [4] = biological target: T3, Cholinesterase (Equus caballus, UniProt P81908); assay: Inhibition of equine serum BuChE using S-butyrylthiocholine iodide as substrate preincubated for 5 mins followed by substrate addition measured at 1 to 3 mins time interval by Ellman's method; type: ADME
T3 sequence (P81908 whole entry): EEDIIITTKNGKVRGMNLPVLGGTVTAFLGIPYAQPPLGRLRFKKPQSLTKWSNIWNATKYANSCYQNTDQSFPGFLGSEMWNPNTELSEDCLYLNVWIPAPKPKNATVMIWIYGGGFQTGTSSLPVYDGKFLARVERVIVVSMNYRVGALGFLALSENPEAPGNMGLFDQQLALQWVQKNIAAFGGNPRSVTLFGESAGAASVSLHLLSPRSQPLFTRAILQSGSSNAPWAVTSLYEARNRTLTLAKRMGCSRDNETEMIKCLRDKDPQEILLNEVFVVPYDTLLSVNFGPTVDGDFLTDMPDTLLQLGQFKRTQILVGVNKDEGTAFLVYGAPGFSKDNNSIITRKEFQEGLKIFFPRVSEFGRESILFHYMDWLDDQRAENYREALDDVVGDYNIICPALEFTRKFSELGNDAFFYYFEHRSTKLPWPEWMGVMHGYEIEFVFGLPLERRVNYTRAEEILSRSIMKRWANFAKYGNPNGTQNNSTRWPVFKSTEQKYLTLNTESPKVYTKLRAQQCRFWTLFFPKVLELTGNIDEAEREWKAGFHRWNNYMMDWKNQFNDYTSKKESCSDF

Acetylcholinesterase [5] = biological target: Acetylcholinesterase (Homo sapiens, UniProt P22303); assay: Inhibition of human erythrocytes AChE using acetylthiocholine iodide as substrate preincubated for 5 mins followed by substrate addition measured at 1 to 3 mins time interval by Ellman's method
Sequence of Acetylcholinesterase (Homo sapiens, UniProt P22303) (P22303 whole entry): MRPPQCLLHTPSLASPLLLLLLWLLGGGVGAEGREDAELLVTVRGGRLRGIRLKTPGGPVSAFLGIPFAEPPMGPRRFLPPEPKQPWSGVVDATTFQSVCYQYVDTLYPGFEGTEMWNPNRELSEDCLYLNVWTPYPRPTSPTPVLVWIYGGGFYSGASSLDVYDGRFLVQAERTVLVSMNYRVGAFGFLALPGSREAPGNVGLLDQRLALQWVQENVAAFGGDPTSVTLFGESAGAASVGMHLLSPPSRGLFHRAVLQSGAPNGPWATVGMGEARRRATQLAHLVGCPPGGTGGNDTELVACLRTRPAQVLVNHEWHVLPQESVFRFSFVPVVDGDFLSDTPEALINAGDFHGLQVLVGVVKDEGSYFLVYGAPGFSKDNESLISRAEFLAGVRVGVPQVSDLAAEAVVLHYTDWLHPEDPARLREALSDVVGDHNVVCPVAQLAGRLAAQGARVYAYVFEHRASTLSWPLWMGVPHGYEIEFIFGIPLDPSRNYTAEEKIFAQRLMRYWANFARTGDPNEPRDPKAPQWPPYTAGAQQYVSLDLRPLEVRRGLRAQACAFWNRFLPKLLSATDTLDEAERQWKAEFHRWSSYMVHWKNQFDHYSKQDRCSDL

Homo sapiens [6] = species on record: Homo sapiens; assay: Selectivity index, ratio of IC50 for human serum BuChE to IC50 for human erythrocytes AChE
Acetylcholinesterase [7] = biological target: Acetylcholinesterase (Electrophorus electricus, UniProt O42275); assay: Inhibition of electric eel AChE using acetylthiocholine iodide as substrate preincubated for 5 mins followed by substrate addition measured at 1 to 3 mins time interval by Ellman's method
Sequence of Acetylcholinesterase (Electrophorus electricus, UniProt O42275) (O42275 whole entry): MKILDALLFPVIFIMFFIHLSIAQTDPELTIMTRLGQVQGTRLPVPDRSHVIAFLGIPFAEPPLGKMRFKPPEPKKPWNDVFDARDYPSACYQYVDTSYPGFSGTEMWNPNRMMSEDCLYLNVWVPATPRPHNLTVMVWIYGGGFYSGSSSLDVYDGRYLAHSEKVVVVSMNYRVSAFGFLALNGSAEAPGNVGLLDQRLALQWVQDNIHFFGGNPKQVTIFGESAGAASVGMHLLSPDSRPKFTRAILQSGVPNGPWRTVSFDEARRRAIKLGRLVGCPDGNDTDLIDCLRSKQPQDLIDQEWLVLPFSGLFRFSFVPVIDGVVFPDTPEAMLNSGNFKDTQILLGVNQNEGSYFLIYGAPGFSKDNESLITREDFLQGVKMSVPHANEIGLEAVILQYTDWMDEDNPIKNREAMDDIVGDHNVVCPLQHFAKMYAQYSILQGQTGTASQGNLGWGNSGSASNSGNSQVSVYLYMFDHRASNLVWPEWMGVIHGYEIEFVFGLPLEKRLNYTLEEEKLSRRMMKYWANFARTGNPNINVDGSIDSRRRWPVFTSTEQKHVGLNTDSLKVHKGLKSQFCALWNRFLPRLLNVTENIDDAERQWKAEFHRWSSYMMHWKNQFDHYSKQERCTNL

Homo sapiens [8] = species on record: Homo sapiens; assay: Selectivity index, ratio of IC50 for recombinant human MAO-A to IC50 for recombinant human MAO-B
[9] = biological target: T4, Amine oxidase [flavin-containing] A (Homo sapiens, UniProt P21397); assay: Inhibition of recombinant human MAO-A assessed as reduction in H2O2 production using p-tyramine as substrate preincubated for 15 mins followed by substrate addition by Amplex red reagent based fluorescence assay
T4 sequence (P21397 whole entry): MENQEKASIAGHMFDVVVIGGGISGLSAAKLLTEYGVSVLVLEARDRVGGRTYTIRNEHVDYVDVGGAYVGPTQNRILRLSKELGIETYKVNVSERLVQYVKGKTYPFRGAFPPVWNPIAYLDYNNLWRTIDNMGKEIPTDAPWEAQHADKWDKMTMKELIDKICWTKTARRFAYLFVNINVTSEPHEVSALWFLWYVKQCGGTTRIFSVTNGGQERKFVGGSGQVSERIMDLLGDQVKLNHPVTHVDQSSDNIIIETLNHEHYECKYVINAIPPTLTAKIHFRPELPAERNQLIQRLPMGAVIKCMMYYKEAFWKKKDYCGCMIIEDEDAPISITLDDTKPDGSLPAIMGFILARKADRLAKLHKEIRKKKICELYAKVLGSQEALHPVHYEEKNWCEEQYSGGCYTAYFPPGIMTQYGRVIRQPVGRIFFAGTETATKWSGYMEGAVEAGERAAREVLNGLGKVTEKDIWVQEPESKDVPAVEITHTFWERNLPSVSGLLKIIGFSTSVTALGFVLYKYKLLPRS

[10] = biological target: T4, Amine oxidase [flavin-containing] A; assay: Inhibition of recombinant human MAO-A assessed as reduction in H2O2 production at 100 uM using p-tyramine as substrate preincubated for 15 mins followed by substrate addition by Amplex red reagent based fluorescence assay
Outline: as §1, with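 “p-tyramine. Resorufin fluorescence read at 37°C (ex 545/em 590 nm), background from enzyme-free wells subtracted.” for “p-tyramine.”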

Cholinesterase [11] = biological target: T1, Cholinesterase; assay: Inhibition of human serum BuChE at 100 uM using S-butyrylthiocholine iodide as substrate preincubated for 5 mins followed by substrate addition measured at 1 to 3 mins time interval by Ellman's method
Outline: (§2)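 Ellman assay: compound diluted in 50 mM Tris-HCl pH 8.0 with 0.1 M NaCl, 0.02 M MgCl2 (DMSO 1%). Preincubated 5 min at 37°C with 1.5 mM DTNB and BuChE (0.12 U/mL in Tris with 0.1% BSA); 15 mM S-butyrylthiocholine iodide added; absorbance at 405 nm read at 0, 1, 2, 3 min.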

Cholinesterase [12] = biological target: T3, Cholinesterase; assay: Inhibition of equine serum BuChE at 100 uM using S-butyrylthiocholine iodide as substrate preincubated for 5 mins followed by substrate addition measured at 1 to 3 mins time interval by Ellman's method; conditions: horse; outline: as §2

T1 sequence (P06276 whole entry): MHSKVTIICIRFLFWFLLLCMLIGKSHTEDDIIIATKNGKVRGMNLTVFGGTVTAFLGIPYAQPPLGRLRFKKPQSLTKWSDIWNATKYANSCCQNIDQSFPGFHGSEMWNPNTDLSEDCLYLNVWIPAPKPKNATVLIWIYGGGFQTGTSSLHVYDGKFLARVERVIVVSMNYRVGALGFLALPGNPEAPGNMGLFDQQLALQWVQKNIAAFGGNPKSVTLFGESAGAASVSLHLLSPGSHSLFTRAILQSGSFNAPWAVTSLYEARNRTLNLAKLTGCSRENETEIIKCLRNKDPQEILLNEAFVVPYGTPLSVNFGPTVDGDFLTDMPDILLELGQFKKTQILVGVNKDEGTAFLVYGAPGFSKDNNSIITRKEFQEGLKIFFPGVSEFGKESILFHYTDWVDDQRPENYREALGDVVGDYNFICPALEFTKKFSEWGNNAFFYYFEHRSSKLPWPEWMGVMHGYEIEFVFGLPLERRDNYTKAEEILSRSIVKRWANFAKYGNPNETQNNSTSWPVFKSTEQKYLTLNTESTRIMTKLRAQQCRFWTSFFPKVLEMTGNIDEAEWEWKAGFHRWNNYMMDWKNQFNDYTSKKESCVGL

| Structure (SMILES) | Ratio IC50 [1] | IC50 (Cholinesterase [2]) [µM] | IC50 [3] [µM] | IC50 (Cholinesterase [4]) [µM] | IC50 (Acetylcholinesterase [5]) [µM] | Ratio IC50 (Homo sapiens [6]) | IC50 (Acetylcholinesterase [7]) [µM] | Ratio IC50 (Homo sapiens [8]) | IC50 [9] [µM] | inhibition (INH) [10] | inhibition (INH) (Cholinesterase [11]) | inhibition (INH) (Cholinesterase [12]) |
| --- | --- | --- | --- | --- | --- | --- | --- | --- | --- | --- | --- | --- |
| CN(C)CCCOc1cccc(/C=C2\COc3ccccc3C2=O)c1 | 0.435 | 39.3 | 0.0484 | 2.16 | 25.7 | 1.53 | 4.97 | 1940 | 93.7 |  |  |  |
| CN(CCCOc1ccc(/C=C2\COc3ccccc3C2=O)cc1)Cc1ccccc1 | 0.369 |  | 0.88 | 19.3 |  |  | 52.3 | > 114 |  | Not Active |  |  |
| CN1CCN(CCCCOc2ccc(/C=C3\COc4ccccc4C3=O)cc2)CC1 | 0.799 |  | 16.4 | 10.4 |  |  | 13 | > 6.1 |  | Not Active |  |  |
| CN(C)CCCCCCOc1ccc(/C=C2\COc3ccccc3C2=O)cc1 | 0.712 |  | 3.22 | 9.12 |  |  | 12.8 | 12.1 | 39.1 |  |  |  |
| CN(CCOc1ccc(/C=C2\COc3ccccc3C2=O)cc1)Cc1ccccc1 | 2.14 |  | 2.28 | 41.5 |  |  | 19.3 | > 43.8 |  | Not Active |  |  |
| CN1CCN(CCCCCCOc2ccc(/C=C3\COc4ccccc4C3=O)cc2)CC1 | 0.843 |  | 6.24 | 27.3 |  |  | 32.3 | > 16.1 |  | Not Active |  |  |
| CCN(CC)CCCOc1ccc(/C=C2\COc3ccccc3C2=O)cc1 | 2.58 |  | 0.166 | 8.27 |  |  | 3.2 | 379 | 62.9 |  |  |  |
| O=C1/C(=C/c2ccc(OCCCN3CCN(Cc4ccccc4)CC3)cc2)COc2ccccc21 | 87.8 |  | 38.6 | 89.5 | 4.72 | > 21.2 | 1.02 | > 2.59 |  | Not Active | Not Active |  |
| CCN(CC)CCOc1ccccc1/C=C1\COc2ccccc2C1=O | 0.176 |  | 43.8 | 11.5 |  |  | 65.3 | > 2.64 |  | Not Active |  |  |
| CCN(CC)CCCCOc1ccc(/C=C2\COc3ccccc3C2=O)cc1 | 0.756 | 11.3 | 2.86 | 4.61 | 14.1 | 0.801 | 6.1 | 18.5 | 52.9 |  |  |  |
| O=C1/C(=C/c2ccc(OCCN3CCN(Cc4ccccc4)CC3)cc2)COc2ccccc21 | 1.5 |  | 97.5 | 31.5 |  |  | 21 | > 1.03 |  | Not Active |  |  |
| CCN(CC)CCCOc1cccc(/C=C2\COc3ccccc3C2=O)c1 | 0.0732 |  | 18.2 | 1.03 |  |  | 14.1 | 3.55 | 64.7 |  |  |  |
| CN(CCCCCCOc1ccc(/C=C2\COc3ccccc3C2=O)cc1)Cc1ccccc1 | 28.7 | 20 | > 100 | 50.7 | 40.9 | 0.489 | 1.77 | > 1 |  | Not Active |  |  |
| CCN(CC)CCCCCCOc1ccc(/C=C2\COc3ccccc3C2=O)cc1 | 1.29 | 4.25 | 2.9 | 4.83 | 1.85 | 2.3 | 3.75 | 13.1 | 37.8 |  |  |  |
| CCN(CC)CCOc1cccc(/C=C2\COc3ccccc3C2=O)c1 | 0.403 | 10.3 | 0.824 | 1.68 | 30.3 | 0.34 | 4.16 | 97.1 | 80 |  |  |  |
| O=C1/C(=C/c2ccc(OCCCCCCN3CCN(Cc4ccccc4)CC3)cc2)COc2ccccc21 | > 1.65 |  | > 100 |  |  |  | 60.8 | > 1 |  | Not Active |  | Not Active |
| CCN(CC)CCOc1ccc(/C=C2\COc3ccccc3C2=O)cc1 | 28 | 23.6 | 0.0381 | 28.9 | 3.29 | 7.17 | 1.03 | 1220 | 46.6 |  |  |  |
| CCN(CCOc1ccc(/C=C2\COc3ccccc3C2=O)cc1)Cc1ccccc1 | 38.3 |  | 4.29 | 49.4 |  |  | 1.29 | > 23.3 |  | Not Active |  |  |
| CN1CCN(CCCOc2ccc(/C=C3\COc4ccccc4C3=O)cc2)CC1 | 1.53 |  | 22.7 | 15.4 |  |  | 10.1 | > 4.41 |  | Not Active |  |  |
| CCN(CCCCCCOc1ccc(/C=C2\COc3ccccc3C2=O)cc1)Cc1ccccc1 | 2.36 |  | > 100 | 40 |  |  | 17 | > 1 |  | Not Active |  |  |
| CN(C)CCOc1ccccc1/C=C1\COc2ccccc2C1=O | 0.154 |  | > 100 | 10 |  |  | 65.3 | > 1 |  | Not Active |  |  |
| CN(C)CCCCOc1ccc(/C=C2\COc3ccccc3C2=O)cc1 | 1.54 |  | 0.756 | 18.9 |  |  | 12.3 | > 132 |  | Not Active |  |  |
| CCN(CCCOc1ccc(/C=C2\COc3ccccc3C2=O)cc1)Cc1ccccc1 | 0.583 |  | 1.59 | 17.2 |  |  | 29.4 |  |  |  |  |  |
| CN(C)CCCOc1ccc(/C=C2\COc3ccccc3C2=O)cc1 | 3.9 |  | 0.0438 | 20.3 |  |  | 5.21 | > 2280 |  | Not Active |  |  |
| CN(C)CCOc1cccc(/C=C2\COc3ccccc3C2=O)c1 | 8.05 | 4.44 | 0.571 | 8.37 | 1.41 | 3.15 | 1.04 | 66.5 | 38 |  |  |  |
| CN(C)CCCOc1ccccc1/C=C1\COc2ccccc2C1=O | 0.116 |  | > 100 | 8.74 |  |  | 75.1 | > 1 |  | Not Active |  |  |

Reference: ChEMBL document CHEMBL4261537, “Synthesis and pharmacological evaluation of multi-functional homoisoflavonoid derivatives as potent inhibitors of monoamine oxidase B and cholinesterase for the treatment of Alzheimer's disease” (Medchemcomm, 2017)
